Test results reported in ChEMBL document CHEMBL4190292, “Electrophilic Triterpenoid Enones: A Comparative Thiol-Trapping and Bioactivity Study” (J Nat Prod, 2017).
pIC50: −log10 of the molar value.

Assays:
Assay type in all cases: cell-based
[1] = Inhibition of TNF-alpha stimulated NF-kappaB (unknown origin) expressed in mouse NIH/3T3 cells after 6 hrs by luciferase reporter gene assay; settings: NIH3T3, 6 h
How it was run: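 NIH-3T3-KBF-Luc mouse fibroblasts given TNFα (20 ng/mL) with or without compounds for 6 h. Cells washed, lysed in Tris-phosphate pH 7.8 buffer, and luciferase read on the supernatant. Inhibition expressed as percent of TNFα-induced NF-κB activity (100%). Mean of at least five independent experiments.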

[2] = molecular target: T1, Nuclear factor erythroid 2-related factor 2 (Homo sapiens) (UniProt Q16236); test: Activation of Nrf2 (unknown origin) expressed in human HaCaT-ARE-luc cells after 6 hrs by luciferase reporter gene assay relative to control tertbutylhydroquinone
T1 sequence (whole entry): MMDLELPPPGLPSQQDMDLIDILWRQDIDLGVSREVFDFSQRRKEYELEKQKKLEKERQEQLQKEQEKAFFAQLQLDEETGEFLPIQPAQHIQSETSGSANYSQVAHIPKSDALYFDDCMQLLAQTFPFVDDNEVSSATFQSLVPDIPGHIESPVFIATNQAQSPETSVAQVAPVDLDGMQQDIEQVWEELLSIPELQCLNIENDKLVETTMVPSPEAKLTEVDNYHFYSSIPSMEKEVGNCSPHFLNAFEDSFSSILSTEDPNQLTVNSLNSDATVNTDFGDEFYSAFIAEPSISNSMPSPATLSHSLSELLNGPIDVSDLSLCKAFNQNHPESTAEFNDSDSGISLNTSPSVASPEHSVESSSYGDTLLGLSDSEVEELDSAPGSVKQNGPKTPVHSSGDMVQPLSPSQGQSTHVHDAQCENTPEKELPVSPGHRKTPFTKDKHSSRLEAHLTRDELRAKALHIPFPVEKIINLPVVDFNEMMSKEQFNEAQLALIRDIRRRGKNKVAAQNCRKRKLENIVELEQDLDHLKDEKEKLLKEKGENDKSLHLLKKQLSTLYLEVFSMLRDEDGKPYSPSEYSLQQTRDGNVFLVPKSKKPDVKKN

[3] = molecular target: T2, Nuclear factor erythroid 2-related factor 2 (Homo sapiens, UniProt Q16236); test: Activation of Nrf2 (unknown origin) expressed in human HaCaT-ARE-luc cells after 6 hrs by luciferase reporter gene assay
T2 sequence (Q16236 whole entry): T1 sequence (whole entry)
How it was run: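 HaCaT-ARE-Luc keratinocytes in DMEM with 10% FBS, 37 °C, 5% CO2, exposed to compounds for 6 h. Cells then washed with PBS and lysed (Tris-phosphate pH 7.8, MgCl2, DTT, Triton X-100, glycerol, 15 min RT). Luciferase RLU read on the supernatant and EC50 derived. Mean of at least five independent experiments.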

HaCaT = test: Cytotoxicity against human HaCaT cells harboring pARE-Luc assessed as reduction in cell viability at >5 to 10 uM
HeLa = test: Cytotoxicity against human HeLa cells harboring pSTAT3-Luc assessed as reduction in cell viability at >5 to 10 uM
[4] = molecular target: Signal transducer and activator of transcription 3 (Homo sapiens, UniProt P40763); test: Inhibition of IFN-gamma stimulated STAT3 (unknown origin) expressed in human HeLa cells after 6 hrs by luciferase reporter gene assay
Sequence of Signal transducer and activator of transcription 3 (P40763 whole entry): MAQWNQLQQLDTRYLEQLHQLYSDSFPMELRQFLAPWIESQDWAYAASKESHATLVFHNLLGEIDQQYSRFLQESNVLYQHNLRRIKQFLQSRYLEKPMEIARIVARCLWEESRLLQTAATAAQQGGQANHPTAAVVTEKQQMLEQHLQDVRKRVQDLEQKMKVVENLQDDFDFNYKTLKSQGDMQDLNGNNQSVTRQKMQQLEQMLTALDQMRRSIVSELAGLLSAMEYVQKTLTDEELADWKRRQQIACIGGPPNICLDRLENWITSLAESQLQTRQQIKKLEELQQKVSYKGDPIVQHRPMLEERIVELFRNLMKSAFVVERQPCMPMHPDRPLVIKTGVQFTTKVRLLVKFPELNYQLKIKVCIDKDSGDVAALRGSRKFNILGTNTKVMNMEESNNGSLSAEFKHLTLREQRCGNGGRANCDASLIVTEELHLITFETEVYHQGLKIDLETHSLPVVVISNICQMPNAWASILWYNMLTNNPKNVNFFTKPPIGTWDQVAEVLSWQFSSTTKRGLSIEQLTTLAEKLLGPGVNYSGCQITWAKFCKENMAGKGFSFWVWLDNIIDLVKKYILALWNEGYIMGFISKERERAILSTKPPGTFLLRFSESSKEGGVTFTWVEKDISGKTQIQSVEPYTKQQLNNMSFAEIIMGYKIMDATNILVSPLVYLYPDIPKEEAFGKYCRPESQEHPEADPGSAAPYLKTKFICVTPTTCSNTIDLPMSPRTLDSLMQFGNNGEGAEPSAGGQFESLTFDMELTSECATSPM
How it was run: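 HeLa-STAT3-Luc cells stimulated with γIFN (20 IU/mL) with or without compounds for 6 h. PBS-washed cells lysed 15 min at room temperature and luciferase RLU measured. Values expressed as percent inhibition of IFN-γ-induced activity (taken as 100%). Mean of at least five independent experiments.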

COC(=O)[C@]12CCC(C)(C)C[C@H]1C1=CC[C@@H]3[C@@]4(C)C=C(Br)C(=O)C(C)(C)[C@@H]4CC[C@@]3(C)[C@]1(C)CC2
pIC50 [1]: < 4.60

COC(=O)[C@]12CCC(C)(C)C[C@H]1C1=CC[C@@H]3[C@@]4(C)C=CC(=O)C(C)(C)[C@@H]4CC[C@@]3(C)[C@]1(C)CC2
pIC50 [1]: < 4.60

CCOC(=O)/C=C/C1=C[C@]2(C)[C@H]3CC=C4[C@@H]5CC(C)(C)CC[C@]5(C(=O)OC)CC[C@@]4(C)[C@]3(C)CC[C@H]2C(C)(C)C1=O
pIC50 [1]: < 4.60

COC(=O)[C@]12CCC(C)(C)C[C@H]1C1=CC[C@@H]3[C@@]4(C)C=C(I)C(=O)C(C)(C)[C@@H]4CC[C@@]3(C)[C@]1(C)CC2
pIC50 [1]: < 4.60

COC(=O)[C@]12CCC(C)(C)C[C@H]1C1=CC[C@@H]3[C@@]4(C)CC(C=O)=C(O)C(C)(C)[C@@H]4CC[C@@]3(C)[C@]1(C)CC2
pIC50 [1]: < 4.60

COC(=O)[C@]12CCC(C)(C)C[C@H]1C1=CC[C@@H]3[C@@]4(C)CC(C#N)=C(O)C(C)(C)[C@@H]4CC[C@@]3(C)[C@]1(C)CC2
pIC50 [1]: < 4.60

COC(=O)[C@]12CCC(C)(C)C[C@H]1C1=CC[C@@H]3[C@@]4(C)C=C(C#Cc5ccccc5)C(=O)C(C)(C)[C@@H]4CC[C@@]3(C)[C@]1(C)CC2
pIC50 [1]: < 4.60

COC(=O)[C@]12CCC(C)(C)C[C@H]1C1=CC[C@@H]3[C@@]4(C)C=C(C#N)C(=O)C(C)(C)[C@@H]4CC[C@@]3(C)[C@]1(C)CC2
pIC50 [1]: 4.82 | Ratio [2]: 1.69

COC(=O)[C@]12CCC(C)(C)C[C@H]1C1=CC[C@@H]3[C@@]4(C)Cc5cnoc5C(C)(C)[C@@H]4CC[C@@]3(C)[C@]1(C)CC2
pIC50 [1]: < 4.60

COC(=O)[C@]12CCC(C)(C)C[C@H]1C1=CC[C@@H]3[C@@]4(C)C=C(OC(C)=O)C(=O)C(C)(C)[C@@H]4CC[C@@]3(C)[C@]1(C)CC2
pIC50 [1]: < 4.60

COC(=O)[C@]12CCC(C)(C)C[C@H]1C1=CC[C@@H]3[C@@]4(C)C=C(c5ccc(C#N)cc5)C(=O)C(C)(C)[C@@H]4CC[C@@]3(C)[C@]1(C)CC2
pIC50 [1]: < 4.60

COC(=O)C1=C[C@]2(C)[C@H]3CC=C4[C@@H]5CC(C)(C)CC[C@]5(C(=O)OC)CC[C@@]4(C)[C@]3(C)CC[C@H]2C(C)(C)C1=O
pIC50 [1]: < 4.60

COC(=O)[C@]12CCC(C)(C)C[C@H]1[C@H]1C(=O)C=C3[C@@]4(C)C=C(C#N)C(=O)C(C)(C)[C@@H]4CC[C@@]3(C)[C@]1(C)CC2 [BARDOXOLONE METHYL]
pIC50 [1]: 5.62 to 5.92 | Ratio [2]: 40.9

COC(=O)[C@]12CCC(C)(C)C[C@H]1C1=CC[C@@H]3[C@@]4(C)C=C(C=O)C(=O)C(C)(C)[C@@H]4CC[C@@]3(C)[C@]1(C)CC2
pIC50 [1]: 5.11 | EC50 [3]: Nd(Toxic) | Activity (HaCaT): Toxic | Activity (HeLa): Toxic | IC50 [4]: Nd(Toxic)

COC(=O)[C@]12CCC(C)(C)C[C@H]1C1=CC[C@@H]3[C@@]4(C)C=C(C(=O)O)C(=O)C(C)(C)[C@@H]4CC[C@@]3(C)[C@]1(C)CC2
pIC50 [1]: < 4.60 | Ratio [2]: 0.41

COC(=O)[C@]12CCC(C)(C)C[C@H]1C1=CC[C@@H]3[C@@]4(C)CCC(=O)C(C)(C)[C@@H]4CC[C@@]3(C)[C@]1(C)CC2
pIC50 [1]: < 4.60

CC1(C)CC[C@]2(C(=O)O)CC[C@]3(C)C(=CC[C@@H]4[C@@]5(C)CC[C@H](O)C(C)(C)[C@@H]5CC[C@]43C)[C@@H]2C1 [OLEANOLIC_ACID]
pIC50 [1]: < 4.30

COC(=O)[C@]12CCC(C)(C)C[C@H]1C1=CC[C@@H]3[C@@]4(C)C=C(c5ccccc5)C(=O)C(C)(C)[C@@H]4CC[C@@]3(C)[C@]1(C)CC2
pIC50 [1]: < 4.60

COC(=O)[C@]12CCC(C)(C)C[C@H]1C1=CC[C@@H]3[C@@]4(C)C=C(c5ccc(OC)cc5)C(=O)C(C)(C)[C@@H]4CC[C@@]3(C)[C@]1(C)CC2
pIC50 [1]: < 4.60
